A selection: hits, their analogues and other compounds. The true share with any hit is near 2.3%.
TRPC6 activator – activators of mouse TRPC6 channel | Q61143 | HEK293-TRPC6 membrane potential dye fluorescence; hits give high values | B-score at 10 µM | actives 0.13% (n = 310,000);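 active = B-score of the integrated fluorescence ratio above library mean plus 3 SD, and starting fluorescence ratio within library mean plus 5 SD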;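 note: higher score means more depolarization so channel activation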
Target sequence (Q61143 whole entry, looked up): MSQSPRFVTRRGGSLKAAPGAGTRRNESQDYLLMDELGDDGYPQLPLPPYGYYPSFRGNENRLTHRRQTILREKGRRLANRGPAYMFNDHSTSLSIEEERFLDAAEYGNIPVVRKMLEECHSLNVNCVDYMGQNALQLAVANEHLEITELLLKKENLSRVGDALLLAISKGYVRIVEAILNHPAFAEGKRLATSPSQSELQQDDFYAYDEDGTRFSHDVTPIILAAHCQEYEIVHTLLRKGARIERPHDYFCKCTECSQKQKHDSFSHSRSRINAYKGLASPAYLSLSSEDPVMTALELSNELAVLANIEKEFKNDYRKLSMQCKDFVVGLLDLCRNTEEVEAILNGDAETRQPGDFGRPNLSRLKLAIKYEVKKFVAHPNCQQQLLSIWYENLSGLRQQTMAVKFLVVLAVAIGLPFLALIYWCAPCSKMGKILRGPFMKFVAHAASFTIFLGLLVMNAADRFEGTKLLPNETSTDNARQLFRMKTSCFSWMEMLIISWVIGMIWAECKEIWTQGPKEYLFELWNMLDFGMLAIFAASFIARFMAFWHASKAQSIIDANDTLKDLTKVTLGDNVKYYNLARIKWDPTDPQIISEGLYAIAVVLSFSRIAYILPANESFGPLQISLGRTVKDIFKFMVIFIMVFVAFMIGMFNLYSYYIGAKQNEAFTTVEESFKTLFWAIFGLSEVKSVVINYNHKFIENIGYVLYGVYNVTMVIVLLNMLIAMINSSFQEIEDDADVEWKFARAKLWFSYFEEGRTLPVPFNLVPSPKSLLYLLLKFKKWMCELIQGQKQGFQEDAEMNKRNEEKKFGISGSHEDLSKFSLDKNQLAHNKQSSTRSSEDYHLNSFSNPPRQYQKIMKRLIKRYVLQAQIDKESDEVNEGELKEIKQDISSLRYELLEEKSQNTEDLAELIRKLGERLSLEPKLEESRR
TRPC4 PAM – allosteric potentiators of mouse TRPC4 channel | HEK293 TRPC4beta/mu-opioid, DAMGO EC20, Fluo-4 Ca2+ flux; hits give high values | B-score at 10 µM | actives 0.42% (n = 310,000);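 active = B-score of calcium response area above 5 SD of library B-scores, with initial fluorescence ratio within 5 SD of library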;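 note: B-score of integrated fluorescence ratio over time as area under calcium response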
TRPC4 agonist – activators of mouse TRPC4 channel; HEK293 TRPC4beta/mu-opioid, Fluo4 calcium fluorescence; hits give high values; B-score at 10 µM; actives 0.49% (n = 310,000);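 active = B-score above 5 SD of library B-scores, and initial fluorescence ratio not above library mean plus 5 SD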;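 note: positive B-score marks a calcium rise read as TRPC4 activation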
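Technique: kinetic Fluo4 calcium fluorescence; Test system: TRPC4beta and mu-opioid receptor HEK293 stable cells; Measure: B-scored integrated calcium fluorescence ratio; Benchmarks: low control buffer alone, high control maximal DAMGO; Schedule: 45 min room-temperature Fluo4 loading, 110 s read.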
TRPC6 inh – mouse TRPC6 channel inhibition | Q61143 | HEK293-TRPC6, membrane potential dye, ACh-evoked depolarization; hits give low values | B-score at 10 µM | actives 1.1% (n = 310,000);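 active = B-score under library mean minus 3 SD, initial fluorescence not abnormally high, positive integrated signal ratio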;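 note: B-score derived from integrated fluorescence ratio over the kinetic read; more negative B-score means stronger inhibition of depolarization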
TRPC4 inh – TRPC4 (mouse) channel inhibition; B-score at 10 µM; actives 0.39% (n = 300,000); AID 2247; HEK293 TRPC4beta/mu-opioid, DAMGO-evoked Fluo4 calcium flux; hits give low values;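 active = B-score over 3 SD under the library average, no early fluorescence shift, positive overall ratio signal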
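Assay system: Stable TRPC4beta/mu-opioid receptor HEK293 cells | Reagent: DAMGO in two steps, submaximal then maximal | Compound dosing: Single concentration per test compound | Signal: Fluo4 Ca2+ flux fluorescence | Evaluation: Per-well B score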
HEK293 MPD ctr – counter-screen for TRPC6 modulators: effect in parental HEK293 cells; shares compounds with TRPC6 inh; membrane potential dye fluorescence; membrane potential signal change, % at 10 µM; actives 51% (n = 2,400); AID 488924;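 active = membrane potential signal moves up or down beyond 5 SD from buffer-only wells, on both duplicate plates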
HEK293 MPD ctr 2 – second counter-screen for TRPC6 modulators: effect in parental HEK293 cells; shares compounds with TRPC6 inh; membrane potential dye fluorescence; after compound, maximal acetylcholine stimulation; inhibition, % at 10 µM; actives 14% (n = 2,400);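 active = membrane potential signal drops by more than 5 SD from the mean control signal, in both duplicate plates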;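 note: plate controls were acetylcholine ECmax control wells for no effect and buffer only wells for full effect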
TRPC4 ctr mod – selectivity of TRPC6 modulators against mouse TRPC4 | shares compounds with TRPC6 inh | HEK293 TRPC4/mu-opioid, membrane potential fluorescence | percent change from control (negative = decrease, positive = increase), % at 10 µM | actives 69% (n = 2,400);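 active = membrane potential signal moved up or down beyond 5 SD of buffer control wells, in both duplicate plates, actives on both sides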;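 note: plate controls were assay buffer wells for no effect and DAMGO maximal-effect wells for full effect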
TRPC4 ctr inh 2 – second selectivity test of TRPC6 modulators against mouse TRPC4; shares compounds with TRPC6 inh; HEK293 TRPC4/mu-opioid, membrane potential dye fluorescence; stimulated with maximal-effect DAMGO; inhibition, % at 10 µM; actives 55% (n = 2,400); AID 488928;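 active = drop in membrane potential signal beyond 5 SD of the control wells in both duplicate plates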;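 note: TRPC4 counter screen for TRPC6 hits run under conditions tuned for TRPC6 not TRPC4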
TRPC6 block conf – mouse TRPC6 inhibitor confirmation. actives 43% (n = 3,300). HEK293-TRPC6, membrane potential dye, ACh-evoked depolarization. AID 488960. shares compounds with TRPC6 inh. inhibition, % at 10 µM;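 active = fluorescence ratio falls more than 5 SD below the full-stimulation control mean, in both duplicate runs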;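 note: integrated fluorescence ratio of peak minus minimum over baseline after agonist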
TRPC6 act conf – confirmation of mouse TRPC6 activators; activation, % at 10 µM; shares compounds with TRPC6 inh; AID 488961; actives 11% (n = 2,800); HEK293-TRPC6 membrane potential dye fluorescence, FDSS;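 active = ratio signal rise beyond 5 SD above unstimulated control wells' mean, seen in both duplicate runs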;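 note: plate controls were buffer EC0 wells for no effect and acetylcholine ECmax response for full effect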
Starred values were filed as active, the others as inactive; i = inactive; / = no result given.

SMILES	TRPC6 activator	TRPC4 PAM	TRPC4 agonist	TRPC6 inh	TRPC4 inh	HEK293 MPD ctr	HEK293 MPD ctr 2	TRPC4 ctr mod	TRPC4 ctr inh 2	TRPC6 block conf	TRPC6 act conf
O=[N+]([O-])c1ccccc1/C=N/Nc1nnc(-c2ccccc2)c(-c2ccccc2)n1	i	i	i	i	i	/	/	/	/	/	/
COc1ccc(-c2nc(CS(=O)CC(=O)NCCCN3CCOCC3)c(C)o2)cc1OC (stereo not given)	i	i	i	i	i	/	/	/	/	/	/
COc1ccc(Cl)cc1NC(=O)C1CCCN(S(C)(=O)=O)C1 (stereo not given)	i	i	i	i	i	/	/	/	/	/	/
COc1ccc(-n2c(O)c(/C=N/NS(=O)(=O)c3ccc(C)cc3)c3ccccc3c2=O)cc1OC	29*	i	i	i	i	241.5%*	i	11.0%*	i	i	96.0%*
CC(C)(C)c1ccc(OCCNCc2ccccc2)cc1	i	i	i	i	i	/	/	/	/	/	/
FC(F)Sc1ccc(-n2c(-c3ccc(Cl)cc3)c[n+]3c2CCC3)cc1	i	i	i	i	i	/	/	/	/	/	/
CC1CCCCN1C(=O)CSc1nc2c(c(=O)n(C)c(=O)n2C)n1C (stereo not given)	i	i	i	i	i	/	/	/	/	/	/
COc1ccc(-c2nc3cnccn3c2Nc2ccc(C)cc2)cc1	i	i	i	-6.18*	i	-70.5%*	i	-15.5%*	83.5%*	61.0%*	i
CC1(C)Cc2c(sc(NC(=O)c3ccc(C(=O)c4ccccc4)cc3)c2C#N)C(C)(C)N1	i	i	i	i	i	/	/	/	/	/	/
N=c1c(C(=O)NCc2ccc(F)cc2)cc2c(=O)n3ccccc3nc2n1CC1CCCO1 (stereo not given)	i	i	i	-6.7*	i	i	i	-37.5%*	53.5%*	59.0%*	i
CCNC(=S)N1CCN(C(c2ccccc2)c2ccccc2)CC1	i	i	68*	-5.21*	i	i	i	65.5%*	73.5%*	i	i
CC(C)(C)c1ccc(OC(=O)CN2C(=O)C3C4CCC(C4)C3C2=O)cc1 (stereo not given)	i	i	i	-5.86*	i	i	i	i	i	i	i
COc1ccc(-c2cc(=O)oc3cc(OCC(=O)NCC4CCC(C(=O)O)CC4)ccc23)cc1 (stereo not given)	i	i	i	i	i	/	/	/	/	/	/
c1cncc(-c2nc(NCCCn3ccnc3)c3ccccc3n2)c1	i	i	i	i	i	/	/	/	/	/	/
O=C(NCC1CCCO1)C1c2ccccc2C(=O)N1C1CCCCCCC1 (stereo not given)	i	i	i	i	i	/	/	/	/	/	/

From PubChem
